In data set [1] the test system is Human alphaherpesvirus 1. Put plainly: Antiviral activity against Herpes simplex virus 1 infected in African green monkey Vero cells assessed as viral titer at 400 uM after 40 hrs by plaque formation assay relative to control. It counts as functional. The gist of the method: (§1)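 After a 1 h adsorption at 37 °C, inoculum was removed, cells were PBS-washed, and medium with or without compound was added. Incubation was 40 h at 37 °C. Cultures were freeze-thawed three times, and lysate yield was titrated by plaque assay on Vero. Pfu given as % of drug-free culture.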

Data set [2] can be described thus: Cytotoxicity against mouse Sarcoma 180 cells assessed as cell viability at 400 uM after 18 to 42 hrs relative to control.
Data set [3] concerns Vero. Put plainly: Cytotoxicity against African green monkey Vero cells assessed as inhibition of replication. To be noted: chlorocebus sabaeus. It counts as cell-based.
For data set [4], the system named is Human alphaherpesvirus 1. Put plainly: Antiviral activity against Herpes simplex virus 1 infected in African green monkey Vero cells assessed as viral titer at 200 uM after 40 hrs by plaque formation assay relative to control. In kind it is functional. The gist of the method: as §1
Data set [5] can be described thus: Cytotoxicity against mouse Sarcoma 180 cells assessed as cell viability at 100 uM after 18 to 24 hrs relative to control. It counts as cell-based. To be noted: in the assay text read “18 to 42 hrs” for “18 to 24 hrs”, read-out: Activity. The gist of the method: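 Sarcoma 180 cells were grown in medium with horse serum at 37 °C under humidified 5% CO2–95% air, with a generation time of about 18 h. Compound was added to exponentially growing cultures at about 2 × 10^4 cells/ml. The increase in cell number was measured after 18 and 42 h, and percent inhibition was calculated relative to a drug-free control.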

Structures are written as SMILES.

For the molecule `NC[C@H]1O[C@@H](n2ccc(=O)[nH]c2=O)C[C@@H]1O`, in data set [1], the Activity worked out at 101%. Further, the viability at 400 µM in data set [2] is 100%.
`Cc1cn([C@H]2C[C@H](O)[C@@H](CN)O2)c(=O)[nH]c1=O`: the Activity was 3% in data set [1] and “Non-toxic” in data set [3]. Further, the viability at 400 µM in data set [2] stood at 100%.
On to `[N-]=[N+]=NC[C@H]1O[C@@H](n2cc(Br)c(=O)[nH]c2=O)C[C@@H]1O`, for which the Activity in data set [1] is 54%. Besides, the viability at 400 µM in data set [2] came out at 100%.
The matching figures for `[N-]=[N+]=NC[C@H]1O[C@@H](n2cc(Cl)c(=O)[nH]c2=O)C[C@@H]1O`: 81% and 100%.
The like results for `[N-]=[N+]=NC[C@H]1O[C@@H](n2cc(I)c(=O)[nH]c2=O)C[C@@H]1O` were, in that order, 60% and 100%.
As for `NC[C@H]1O[C@@H](n2cc(Cl)c(O)nc2=O)C[C@@H]1O`, the Activity was 29% in data set [1] and “Non-toxic” in data set [3]. Moreover, in data set [2], the viability at 400 µM is 100%.
With `NC[C@H]1O[C@@H](n2cc(Br)c(O)nc2=O)C[C@@H]1O`, the Activity entry is “Non-toxic” in data set [3] and 1% in data set [4].
On to `Cc1ccc(S(=O)(=O)OC[C@H]2O[C@@H](n3cc(Br)c(=O)[nH]c3=O)C[C@@H]2O)cc1`, for which the viability at 100 µM in data set [5] amounted to 65%.
For the molecule `Cc1ccc(S(=O)(=O)OC[C@H]2O[C@@H](n3cc(Cl)c(=O)[nH]c3=O)C[C@@H]2O)cc1`, the viability at 100 µM in data set [5] was 65%.

These data come from ChEMBL document CHEMBL3272095, “Synthesis and antiviral activity of 5- and 5'-substituted thymidine analogs” (J Med Chem, 1976).
